Values after ≈ are worked out from the molar mass of the structure shown.
Key:
[1] = test system: Candida albicans; experiment: In vitro antifungal activity against Candida albicans B311.; assay type: functional
In short: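 Cells grown 24 h at 37 °C in Sabouraud dextrose broth, centrifuged, washed and resuspended in 0.9% saline at 10^6 CFU/mL (hemacytometer). MIC by 2-fold serial dilution in yeast nitrogen broth with a 10 μL loop inoculum. Incubation at 37 °C, read at 24 and 48 h. MIC is the lowest inhibitory concentration. Amphotericin B is the control. Replicate evaluations.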

[2] = test system: Mycobacterium intracellulare; experiment: In vitro anti-mycobacterial activity against Mycobacterium intracellular ATCC 23068.; assay type: functional
In short: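 Organism grown on Lowenstein-Jensen medium for 48 h at 37 °C. Active compounds from the agar-well screen (1 mg/mL, zone >4 mm) go to 2-fold serial broth dilution in Mueller-Hinton broth. 10 μL loop inoculum per tube, 37 °C for 72 h. MIC is the lowest concentration inhibiting growth. Rifampin is the positive control. Replicate evaluations.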

[3] = test system: Cryptococcus neoformans; experiment: In vitro antifungal activity against Cryptococcus neoformans ATCC 32264.
[4] = test system: Aspergillus fumigatus; experiment: In vitro antifungal activity against Aspergillus fumigatus ATCC 26934.; assay type: functional
In short: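 Inoculum is a surface-growth suspension from agar slants in sterile water. Compounds active in the agar-well diffusion screen (1 mg/mL, zone >4 mm) are tested by 2-fold serial dilution in Sabouraud dextrose broth. 10 μL loop inoculum, 30 °C, read at 48 and 72 h. MIC is the lowest growth-inhibiting concentration. Amphotericin B is the control. Replicate evaluations.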

SMILES	MIC [1] [µg/mL]	MIC [2] [µg/mL]	MIC [3] [µg/mL]	MIC [4] [µg/mL]
Cc1c2c(nc3ccccc13)C(=O)c1ccccc1C2=O	25 (≈ 91.5 µM)	1.56 (≈ 5.71 µM)	25 (≈ 91.5 µM)	
CCOc1nc2c3c(nccc3c1Br)-c1ccccc1C2=O		25 (≈ 70.4 µM)	25 (≈ 70.4 µM)	
COc1cnc2c3c(nccc13)-c1ccccc1C2=O	3.12 (≈ 11.9 µM)	3.12 (≈ 11.9 µM)	1.56 (≈ 5.95 µM)	
Nc1cnc2c3c(nccc13)-c1ccccc1C2=O	100 (≈ 404 µM)		25 (≈ 101 µM)	
[N-]=[N+]=Nc1cnc2c3c(nccc13)-c1ccccc1C2=O	25 (≈ 91.5 µM)		6.25 (≈ 22.9 µM)	
CCc1ccnc2c1C(=O)c1ccccc1C2=O	100 (≈ 421 µM)	12.5 (≈ 52.7 µM)	3.12 (≈ 13.2 µM)	
O=C1c2ccccc2-c2nccc3c2c1nc1ccccc13 [BENZOSAMPANGINE]	0.39 (≈ 1.38 µM)	0.39 (≈ 1.38 µM)	1.56 (≈ 5.53 µM)	0.39 (≈ 1.38 µM)
Cc1ccnc2c1C(=O)c1ccccc1C2=O [CLEISTOPHOLINE]	12.5 (≈ 56 µM)	12.5 (≈ 56 µM)	1.56 (≈ 6.99 µM)	100 (≈ 448 µM)
CO[C@H]1/C=C/O[C@@]2(C)Oc3c(C)c(O)c4c(O)c(c(/C=N/N5CCN(C)CC5)c(O)c4c3C2=O)NC(=O)/C(C)=C\C=C\[C@H](C)[C@H](O)[C@@H](C)[C@@H](O)[C@@H](C)[C@H](OC(C)=O)[C@@H]1C [RIFAMPIN]		0.78 (≈ 0.948 µM)		
O=C1c2ccccc2-c2nccc3ccnc1c23 [SAMPANGINE]	1.56 (≈ 6.72 µM)	0.78 (≈ 3.36 µM)	0.78 (≈ 3.36 µM)	1.56 (≈ 6.72 µM)

The remaining compounds from weak to strong by MIC [3], led by results:

MIC [1] [µg/mL]	MIC [2] [µg/mL]	MIC [3] [µg/mL]	MIC [4] [µg/mL]	SMILES
1.56 (≈ 5.95 µM)	1.56 (≈ 5.95 µM)	0.78 (≈ 2.97 µM)	0.78 (≈ 2.97 µM)	COc1cnc2c3c(nccc13)C(=O)c1ccccc1-2
0.39 (≈ 1.58 µM)	0.39 (≈ 1.58 µM)	0.39 (≈ 1.58 µM)	0.78 (≈ 3.17 µM)	Cc1cnc2c3c(nccc13)C(=O)c1ccccc1-2
0.78 (≈ 0.844 µM)		0.39 (≈ 0.422 µM)	0.39 (≈ 0.422 µM)	C[C@@H]1[C@H](O)[C@@H](C)/C=C/C=C/C=C/C=C/C=C/C=C/C=C/[C@H](O[C@@H]2O[C@H](C)[C@@H](O)[C@H](N)[C@@H]2O)C[C@@H]2O[C@](O)(C[C@@H](O)C[C@@H](O)[C@H](O)CC[C@@H](O)C[C@@H](O)CC(=O)O[C@H]1C)C[C@H](O)[C@H]2C(=O)O [AMPHOTERICIN B]
3.12 (≈ 10 µM)	3.12 (≈ 10 µM)	0.1 (≈ 0.321 µM)	50 (≈ 161 µM)	O=C1c2ccccc2-c2nccc3c(Br)cnc1c23
0.39 (≈ 1.46 µM)	3.12 (≈ 11.7 µM)	0.1 (≈ 0.375 µM)		O=C1c2ccccc2-c2nccc3c(Cl)cnc1c23

From ChEMBL document CHEMBL1125339, “Copyrine alkaloids: synthesis, spectroscopic characterization, and antimycotic/antimycobacterial activity of A- and B-ring-functionalized sampangines” (1992)
